YB-1 expression = YB-1 expression inhibition; U2OS, qRT-PCR YB-1 vs CDIP delta delta Cp, 16 h; hits give high values; zero = DMSO, each unit about twofold; delta delta Cp (YB-1 minus CDIP) (no concentration beside the values); hit rate 0.37% among 30,000;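 active means delta delta Cp rounded down to an integer at or above 3, about 3 SD of DMSO wells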;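 further: higher means less YB-1 transcript or more CDIP transcript relative to DMSO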
T cruzi intra = intracellular Trypanosoma cruzi inhibition; hit rate 4.9% among 22,000; intracellular Trypanosoma cruzi in host cells, plate reader; activity score (inhibition), % at 5.01 µM; in the data active means activity score above about 55%; inconclusive means no clear call, values can overlap the other calls;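 further: parasites and compound incubated about four days before reading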
INS-1E ATP HTS = INS-1E beta cell protection from cytokine death; protection from cytokine-induced ATP loss, % at 10 µM; INS-1E cytokine-induced death, ATP luminescence, 48 h; normalised: neutral wells 0, positive control 100; AID 488910; hit rate 0.1% among 20,000;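 active means mean replicate protection from cytokine-induced ATP loss at least 50% and at least 75% of replicates each reaching 50%; inconclusive means meets only one of the two criteria, mean or replicate share; inactive means fails both the mean and replicate share criteria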
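Assay system: INS-1E rat cells / Quantity: 8000 cells per well / Medium: RPMI without phenol red, 5% FBS / Probe or stimulus: three-cytokine cocktail (IFN-γ, TNF-α, IL-1β) / Dosing: one compound concentration, pin transfer / Timing: 48 h co-treatment, 10 min post-lysis read / Technique: CellTiter-Glo luminescence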
Each line names hits and unclear results; the compound was inactive in the other large screens. Shown is part of a subset that was picked to be rich in hits.

Cc1ccc(S(=O)(=O)Nc2ccc3c(c2)C(=O)N([C@H](C)CO)C[C@H](C)[C@H](CN(C)C(=O)Nc2ccc(C(F)(F)F)cc2)O3)cc1	none (no result: INS-1E ATP HTS)
C[C@@H]1CN([C@H](C)CO)C(=O)Cc2cc(NS(=O)(=O)c3cccs3)ccc2O[C@@H]1CN(C)S(=O)(=O)c1ccc(Cl)cc1	T cruzi intra 71.5
Cc1cc(C(=O)Nc2cccc3c2O[C@@H](CN(C)C(=O)Nc2ccccc2)[C@@H](C)CN([C@H](C)CO)C3=O)n(C)n1	T cruzi intra 61
C[C@@H]1CN([C@@H](C)CO)C(=O)c2cc(N(C)C)ccc2O[C@@H]1CN(C)Cc1ccc(-c2ccccc2)cc1	T cruzi intra 65
C[C@@H]1CN([C@@H](C)CO)C(=O)c2cccc(NC(=O)Nc3ccc(C(F)(F)F)cc3)c2O[C@H]1CN(C)S(=O)(=O)c1cccs1	T cruzi intra 79
C[C@@H]1CN([C@H](C)CO)C(=O)c2cccc(NC(=O)Nc3ccccc3)c2O[C@@H]1CN(C)Cc1ccc(C(=O)Nc2ccccc2N)cc1	T cruzi intra 70.2
CCOc1cccc(/C=N/NC(=O)CCCCC(=O)NO)c1OCC	INS-1E ATP HTS 81
C[C@@H]1CCCCO[C@@H](CN(C)C(=O)Nc2ccc(C(F)(F)F)cc2)[C@@H](C)CN([C@H](C)CO)C(=O)c2cc(NS(=O)(=O)c3ccc(F)cc3)ccc2O1	T cruzi intra 71.1
COc1cc(C[C@H]2C(=O)OC[C@@H]2Cc2ccc(O[C@@H]3O[C@H](CO)[C@@H](O)[C@H](O)[C@H]3O)c(OC)c2)ccc1O	none (no result: T cruzi intra, INS-1E ATP HTS)
Cc1cccc(C)c1NC1=NC(C)(CO)CS1 (centres undefined)	none (no result: T cruzi intra, INS-1E ATP HTS)
C[C@@H]1CN([C@@H](C)CO)C(=O)Cc2cc(NC(=O)c3ccncc3)ccc2O[C@@H]1CN(C)Cc1ccccc1	none
C[C@H](CO)N1C[C@H](C)[C@H](CN(C)Cc2ccc(-c3ccccc3)cc2)Oc2ccc(NC(=O)NC3CCCCC3)cc2CC1=O	none
COc1ccc(S(=O)(=O)Nc2ccc3c(c2)C(=O)N([C@H](C)CO)C[C@H](C)[C@H](CN(C)C(=O)Nc2ccc(C(F)(F)F)cc2)OCCCC[C@@H](C)O3)cc1	T cruzi intra 64.7
C[C@@H]1CN([C@@H](C)CO)C(=O)c2cccc(NC(=O)c3ccc(-c4nccs4)cc3)c2O[C@@H]1CN(C)Cc1ccc(Cl)c(Cl)c1	none
O=C(Nc1cc2c(ccc3ccccc32)oc1=O)c1ccccc1	YB-1 expression 3.29 (no result: T cruzi intra, INS-1E ATP HTS)
C[C@@H]1CN([C@@H](C)CO)C(=O)Cc2cc(NC(=O)Nc3ccccc3)ccc2O[C@@H]1CN(C)Cc1ccc(-c2ccccc2)cc1	T cruzi intra 62.4
N#C/C(=C(\O)c1ccc(C(=O)c2ccccc2)cc1)c1nc2ccccc2s1	none (no result: T cruzi intra, INS-1E ATP HTS)
C[C@@H]1CN([C@@H](C)CO)C(=O)c2cccc(NC(=O)CCCCCC(=O)Nc3ccccc3N)c2O[C@H]1CN(C)Cc1ccccc1	T cruzi intra 72
COC(=O)CCC(=O)c1cc2cc(Br)ccc2o1	none (no result: T cruzi intra, INS-1E ATP HTS)
Cc1noc(C)c1NC(=O)N(C)C[C@H]1Oc2ccc(NS(=O)(=O)c3cccs3)cc2C(=O)N([C@H](C)CO)C[C@H]1C	none
C[C@H]1CN([C@@H](C)CO)C(=O)c2cccc(NC(=O)c3nc4ccccc4s3)c2O[C@H]1CN(C)S(=O)(=O)c1cccs1	none
C[C@@H]1CCCCO[C@@H](CN(C)C(=O)Nc2ccc(F)cc2)[C@@H](C)CN([C@H](C)CO)C(=O)c2cc(NS(=O)(=O)c3ccc(Cl)cc3)ccc2O1	T cruzi intra 64.6
O/N=C1/C2CN3CCN(C2)CC1(Cc1ccccc1)C3	none (no result: T cruzi intra, INS-1E ATP HTS)
C[C@@H]1CCCCO[C@@H](CN(C)Cc2ccc(Cl)c(Cl)c2)[C@@H](C)CN([C@H](C)CO)C(=O)c2cc(NC(=O)c3ccccc3)ccc2O1	T cruzi intra 65
C/C=C/C=C/C(=O)c1cc(C)c(O)c(C)c1O	none (no result: T cruzi intra, INS-1E ATP HTS)
COc1cccc(-c2cc(NCc3ccc4c(c3)OCO4)nc(N)n2)c1	none (no result: T cruzi intra, INS-1E ATP HTS)
CC(CC(C)O[C@@H]1O[C@H](CO)[C@@H](O)[C@H](O)[C@H]1O)OC(=O)/C=C/c1ccc(O)cc1 (some centres undefined)	none (no result: T cruzi intra, INS-1E ATP HTS)
CC(O)(CC(=O)O)CC(=O)OCC1OC(Oc2c(-c3ccc(O)cc3)oc3cc(O)cc(O)c3c2=O)C(O)C(O)C1O (centres undefined)	none (no result: T cruzi intra, INS-1E ATP HTS)
CNC(=O)c1ccccc1S(=O)c1cccc2cccc(C(=O)O)c12 (centres undefined)	none (no result: T cruzi intra, INS-1E ATP HTS)
C[C@@H]1CN([C@H](C)CO)C(=O)Cc2cc(NC(=O)Nc3ccc(C(F)(F)F)cc3)ccc2O[C@H]1CN(C)Cc1ccc(Cl)c(Cl)c1	none
CCOC(=O)Cc1n[nH]c(CC(=O)OCC)n1	none (no result: T cruzi intra, INS-1E ATP HTS)
CCCC1=C(C(=O)OCC)C(c2cc(Br)c(O)c(OC)c2)NC(=O)N1 (centres undefined)	none (no result: T cruzi intra, INS-1E ATP HTS)
Cc1nc(C2C(=O)c3ccc(O)c(O)c3OC2C(F)(F)F)cs1 (centres undefined)	none (no result: T cruzi intra, INS-1E ATP HTS)
Cc1cccc(C=Nc2c(C)n(C)n(-c3ccccc3)c2=O)c1	none (no result: T cruzi intra, INS-1E ATP HTS)
O=c1[nH]c(=S)[nH]c(O)c1C=Nc1cccc(O)c1	none (no result: T cruzi intra, INS-1E ATP HTS)
Cc1cc(C(=O)Nc2cccc3c2O[C@H](CN(C)Cc2ccc(C(F)(F)F)cc2)[C@@H](C)CN([C@H](C)CO)C3=O)n(C)n1	T cruzi intra 69
C[C@@H]1CN([C@H](C)CO)C(=O)Cc2cc(NS(=O)(=O)c3cccs3)ccc2O[C@@H]1CN(C)S(=O)(=O)c1ccccc1	T cruzi intra 59.3
CC(O)CCCC1Cc2cccc(O)c2C(=O)O1 (centres undefined)	none (no result: T cruzi intra, INS-1E ATP HTS)
CC1OC(OC(=O)C2=CC3(O)CC(C)(C)CC34C(C)CCC24)C(O)C(O)C1O (centres undefined)	none (no result: T cruzi intra, INS-1E ATP HTS)
O=C(CN1C2=NCCCN2c2ccccc21)c1ccco1	none (no result: T cruzi intra, INS-1E ATP HTS)
C[C@H]1CN([C@@H](C)CO)C(=O)Cc2cc(NC(=O)Nc3ccccc3)ccc2O[C@H]1CN(C)Cc1ccc(-c2ccccc2)cc1	none
COc1cc2c(cc1OC)C(=O)CC(C)(C)O2	none (no result: T cruzi intra, INS-1E ATP HTS)
Cc1cc(C(=O)Nc2cccc3c2O[C@H](CN(C)Cc2ccc(C(F)(F)F)cc2)[C@H](C)CN([C@@H](C)CO)C3=O)n(C)n1	none
C[C@H](CO)N1C[C@H](C)[C@@H](CN(C)Cc2ccc(C(=O)Nc3ccccc3N)cc2)Oc2c(cccc2N(C)C)C1=O	none
O=C(CCCCC(=O)N/N=C/c1c(O)ccc2ccccc12)NO	INS-1E ATP HTS 132
Cc1ccc(C)n1-c1ccc(C(=O)OCC(=O)c2ccc(Cl)cc2)cc1	none (no result: T cruzi intra, INS-1E ATP HTS)
O=c1[nH]c2ccccc2nc1/C=C(/O)c1cccc2ccccc12	none (no result: T cruzi intra, INS-1E ATP HTS)
COC1OC(=O)C(CCC2(C)C(C)CCC3(C)C2CC(O)C(O)C32CO2)C1O (centres undefined)	none (no result: T cruzi intra, INS-1E ATP HTS)
COc1ccc(S(=O)(=O)N(C)C[C@@H]2Oc3c(NC(=O)c4nc5ccccc5s4)cccc3C(=O)N([C@H](C)CO)C[C@@H]2C)cc1	T cruzi intra 70
Cc1ccsc1/C=N\NC(=O)CCCCC(=O)NO	INS-1E ATP HTS 59
C[C@@H]1CN([C@H](C)CO)C(=O)c2cccc(NC(=O)CCCCCC(=O)Nc3ccccc3N)c2O[C@@H]1CN(C)Cc1ccccc1	none

Screening data: PubChem, Broad Institute
